This note sets out measurements from ChEMBL document CHEMBL4270571, “6-Biphenylmethyl-3-hydroxypyrimidine-2,4-diones potently and selectively inhibited HIV reverse transcriptase-associated RNase H” (Eur J Med Chem, 2018).

The structures appear in SMILES notation. Where only a bound is given, the exact number is not on record here.

Data set [1] is described as follows: Cytotoxicity against human P4R5 cells assessed as reduction in cell viability after 72 hrs by XTT assay. It is filed as cell-based. The procedure, abridged:
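P4R5 cells seeded at 4 × 10³ per well in DMEM/10% FBS with puromycin ([…]). Cells treated with 1% DMSO or varying compound concentrations for 72 h, then viability read by XTT kit. CC50 = concentration giving 50% cell death, mean from at least two independent experiments.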
(Formazan colour is commonly taken as a measure of viable cells.)

Data set [2] addresses Human immunodeficiency virus type 1 integrase (Human immunodeficiency virus 1, UniProt Q7ZJM1). In words: Inhibition of HIV integrase strand transfer activity expressed in Escherichia coli BL21 (DE3) using 5' biotin ATGTGGAAAATCTCTAGCA primer annealed with ACTGCTAGAGATTTTCCACAT 3' Cy5 template preincubated for 10 mins followed by primer/template addition measured after 30 mins by fluorescence assay. The procedure, abridged:
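Purified HIV integrase in 10 mM HEPES pH 7.5, 10% glycerol, 10 mM MnCl₂, 1 mM DTT, with compounds in duplicate at 0.13–100 (final), 10 min at 25 °C. 500 nM biotin/Cy5 oligo duplex added, 30 min at 37 °C, EDTA quench. Products captured on streptavidin beads, washed, NaOH-denatured, formamide-eluted, read at 635/675.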

The target in data set [3] is Gag-Pol polyprotein (Human immunodeficiency virus type 1 group M subtype B (isolate HXB2)(HIV-1), UniProt P04585). In words: Inhibition of recombinant HIV1 reverse transcriptase polymerase expressed in Escherichia coli JM109 assessed as decrease in extension of 18 nucleotide DNA primer annealed to 100 nucleotide DNA template measured after 30 mins. Details: species or system Human immunodeficiency virus 1. The gist of the method:
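18-nt DNA primer annealed to 100-nt DNA template (40 nM) was extended by 20 nM RT with dNTPs in 50 mM Tris pH 7.8, 50 mM NaCl, 1% DMSO, with increasing compound concentrations. Reactions were started with 6 mM MgCl₂, run 30 min at 37 °C, and stopped with EDTA. dsDNA formed was quantified by fluorescent dye (ex/em 504/531 nm), and dose-response data were fitted to a logistic curve.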

Data set [4] concerns Human immunodeficiency virus 1. Put plainly: Antiviral activity against HIV1 infected in human P4R5 cells assessed as reduction in viral infection preincubated with cells for 24 hrs followed by viral infection measured after 48 hrs by fluorescence based MAGI assay. The format is functional, organism-based. The procedure, abridged: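 P4R5 indicator cells were seeded at 4 × 10³ per well in DMEM/10% FBS with puromycin. They were pretreated for 24 h with 1% DMSO or a range of compound concentrations, then infected with HIV-1 at an MOI of 1.25 for another 48 h. Cells were lysed and β-galactosidase was read by fluorescence with MUG substrate. EC50 is given as mean ± SD of at least two independent experiments.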

Data set [5] concerns the target Human immunodeficiency virus type 1 reverse transcriptase (Human immunodeficiency virus 1, UniProt Q72547). Put plainly: Inhibition of recombinant HIV1 reverse transcriptase RNase H expressed in Escherichia coli JM109 using RNA/DNA duplex substrate HTS1 as substrate.
Data set [6] in a line: Selectivity ratio of CC50 for human P4R5 cells to EC50 for HIV1 infected in human P4R5 cells. It is filed as toxicity, cell-based. The gist of the method:
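P4R5 indicator cells, 4 × 10³ per well in DMEM/10% FBS with puromycin. […] Cytotoxicity arm: uninfected cells, compound for 72 h, XTT read-out; CC50 is 50% cell death. Each value is mean ± SD of ≥2 independent experiments.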

Sequence of Human immunodeficiency virus type 1 integrase (Q7ZJM1 whole entry): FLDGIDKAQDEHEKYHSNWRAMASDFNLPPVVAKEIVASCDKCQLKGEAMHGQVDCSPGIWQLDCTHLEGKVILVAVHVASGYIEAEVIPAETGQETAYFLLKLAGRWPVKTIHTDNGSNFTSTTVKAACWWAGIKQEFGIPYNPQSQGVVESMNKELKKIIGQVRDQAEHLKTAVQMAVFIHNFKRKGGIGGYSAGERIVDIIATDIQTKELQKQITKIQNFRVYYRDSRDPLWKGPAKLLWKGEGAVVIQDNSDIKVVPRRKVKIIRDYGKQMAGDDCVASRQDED

One may read the CC50 as the concentration at which the toxic effect on the cells reaches its halfway point. Usually IC50 stands for the concentration at which inhibition is half-maximal. As a reminder, the EC50 is the concentration needed to bring the measured effect to its halfway point. Turning to `O=c1cc(Cc2cccc(-c3cccc(Cl)c3)c2)[nH]c(=O)n1O`, in data set [1], the CC50 was found to be 62 µM. Further, the IC50 is over 100 µM in data set [2], 10 µM in data set [3] and 0.02 µM in data set [5]. The EC50 in data set [4] was determined as 11 µM. Besides, in data set [6], the Ratio CC50/EC50 was in the range of 4 to 6.
`O=c1cc(Cc2ccc(-c3ccc(C(F)(F)F)cc3)cc2)[nH]c(=O)n1O`: in data set [1], the CC50 was over 100 µM. Moreover, the figures for the IC50 in data set [2], in data set [3] and in data set [5] were over 100 µM, over 10 µM and 0.047 µM, respectively. In data set [4], the EC50 was 16 µM.
Regarding `O=c1cc(Cc2ccc(-c3ccccc3)cc2)[nH]c(=O)n1O`, in data set [1], the CC50 amounted to 11 µM. For the same compound, the IC50 is over 100 µM in data set [2], over 10 µM in data set [3] and 0.016 µM in data set [5]. In data set [4], the concentration giving a half-maximal response (EC50) stood at 10 µM.
For the compound `O=c1cc(Cc2cccc(-c3ccc(Cl)cc3)c2)[nH]c(=O)n1O`, the CC50 in data set [1] amounted to 27 µM. The IC50 in data set [2] is over 100 µM; in data set [3] it was over 10 µM; in data set [5], 0.012 µM. Besides, the EC50 in data set [4] was 7.6 µM. Further, in data set [6], the Ratio CC50/EC50 lay within 4 to 6.
As for `COc1ccc(-c2ccc(Cc3cc(=O)n(O)c(=O)[nH]3)cc2)cc1F`, in data set [1], the CC50 is 49 µM. For the same compound, the IC50 in data set [2] is over 100 µM; in data set [3], over 10 µM; in data set [5], 0.0076 µM. Further, in data set [4], the EC50 came to 11 µM. In addition, in data set [6], the Ratio CC50/EC50 was in the range of 4 to 6.
